Test results from publication PMC9870662 (Medicinal Chemistry Research, 2023).
Like-named read-outs stand apart in the source and are kept apart here.

Experiments:
[1] = system: MCF-7 breast cancer cell line; assay: MTT cytotoxicity assay; type: cell-based; settings: for inhibition at 10 µM: Homo sapiens, MCF7, 72 h, read-out: % Inhibition (10 µM); for % Inhibition (10 µM): MCF-7, 72 h, MTT
Method in brief: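 MCF-7 cells from IBRC seeded in RPMI1640 at 37 °C, 5% CO2, high humidity. After one day, medium replaced with medium containing test compound; celecoxib as reference, plain medium as control. Incubated 72 h, then MTT added for 4 h at 37 °C. Supernatant removed, cells exposed to DMSO 20 min at 37 °C, absorbance read at 570 nm.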

male NMRI mice = assay: Acetic acid-induced writhing test; type: in vivo; settings: for Response (n) Mean ± SD: number of writhing responses during 30 min, eight mice; for ED50: Mus musculus, ip, read-out: Estimated ED50 (mg/kg) (95% Confidence Interval); for Estimated ED50 (mg/kg) (95% Confidence Interval): i.p., nonlinear regression of log dose-response curve
Ovine COX-1 = target: T1, Ovine COX-1 (Ovis aries, UniProt P05979); assay: COX-1 enzyme inhibition assay; type: biochemical
T1 sequence (P05979 25-600): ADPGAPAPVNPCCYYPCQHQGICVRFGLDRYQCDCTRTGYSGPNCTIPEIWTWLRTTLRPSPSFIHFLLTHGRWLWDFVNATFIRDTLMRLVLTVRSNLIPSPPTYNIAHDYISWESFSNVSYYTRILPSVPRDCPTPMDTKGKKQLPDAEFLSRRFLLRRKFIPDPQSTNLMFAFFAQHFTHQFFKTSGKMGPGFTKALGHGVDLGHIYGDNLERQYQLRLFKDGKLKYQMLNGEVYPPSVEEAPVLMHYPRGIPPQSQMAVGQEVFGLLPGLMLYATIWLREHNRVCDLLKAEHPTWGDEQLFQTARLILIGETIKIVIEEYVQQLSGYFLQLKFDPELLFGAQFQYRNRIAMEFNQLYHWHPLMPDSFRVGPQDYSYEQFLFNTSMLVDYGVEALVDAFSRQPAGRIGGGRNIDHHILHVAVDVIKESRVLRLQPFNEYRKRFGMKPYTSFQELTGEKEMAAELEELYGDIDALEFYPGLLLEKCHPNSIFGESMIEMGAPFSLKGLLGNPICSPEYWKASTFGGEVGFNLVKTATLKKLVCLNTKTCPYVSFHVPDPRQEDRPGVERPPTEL

Human recombinant COX-2 = target: T2, Human recombinant COX-2 (Homo sapiens, UniProt P35354); assay: biochemical
T2 sequence (P35354 18-604): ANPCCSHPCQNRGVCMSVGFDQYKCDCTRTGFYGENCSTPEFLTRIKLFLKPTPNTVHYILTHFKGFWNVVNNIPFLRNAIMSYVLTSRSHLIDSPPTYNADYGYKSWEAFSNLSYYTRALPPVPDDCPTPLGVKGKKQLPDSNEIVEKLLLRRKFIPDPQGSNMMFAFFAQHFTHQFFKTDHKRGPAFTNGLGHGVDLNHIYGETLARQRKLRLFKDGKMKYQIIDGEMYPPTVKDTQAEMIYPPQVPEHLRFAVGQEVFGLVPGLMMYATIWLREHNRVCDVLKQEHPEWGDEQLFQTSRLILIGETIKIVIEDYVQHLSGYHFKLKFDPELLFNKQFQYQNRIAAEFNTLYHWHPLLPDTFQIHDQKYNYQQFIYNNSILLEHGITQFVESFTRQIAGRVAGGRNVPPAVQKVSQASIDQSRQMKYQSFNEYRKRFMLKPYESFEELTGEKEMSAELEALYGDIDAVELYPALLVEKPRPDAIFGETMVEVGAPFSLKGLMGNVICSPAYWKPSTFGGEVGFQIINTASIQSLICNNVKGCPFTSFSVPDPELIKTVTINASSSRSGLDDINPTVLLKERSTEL

[2] = read-out: IC50 in µM Ovine COX-1, fluorescent enzyme kit
[3] = read-out: IC50 in µM Human recombinant COX-2

Structure (SMILES)	inhibition at 10 µM [1] [%]	Response (n) Mean ± SD (male NMRI mice; 10 mg/kg i.p.)	Response (n) Mean ± SD (male NMRI mice; 20 mg/kg i.p.)	Response (n) Mean ± SD (male NMRI mice; 40 mg/kg i.p.)	Response (n) Mean ± SD (male NMRI mice; 80 mg/kg i.p.)	ED50 (male NMRI mice) [mg/kg]	Response (n) Mean ± SD (male NMRI mice; 5 mg/kg i.p.)	IC50 (Ovine COX-1) [µM]	IC50 (Human recombinant COX-2) [µM]	Selectivity Index (SI) (Human recombinant COX-2; COX-1 vs COX-2)	% Inhibition (10 µM) [1] [%]	Estimated ED50 (mg/kg) (95% Confidence Interval) (male NMRI mice)	IC50 (Ovine COX-1; [2]) [µM]	Selectivity Index (SI) (Human recombinant COX-2)	IC50 (Human recombinant COX-2; [3]) [µM]
Cc1ccc(-c2cc(C(F)(F)F)nn2-c2ccc(S(N)(=O)=O)cc2)cc1 [Celecoxib, reference compound]	75.8	33.62 ± 1.79	26.37 ± 2.86	13.75 ± 2.72	7.37 ± 2.39	20.2									
CS(=O)(=O)c1ccc(-c2cc(-c3ccccc3)n3c(n2)nc2ccccc23)cc1 [Compound 5a, 2-(4-(Methylsulfonyl)phenyl)-4-phenylbenzo[4,5]imidazo[1,2-a]pyrimidine]	53.3	20.75 ± 3.07	17.25 ± 2.95	12.63 ± 2.64	10.00 ± 1.50	8.65	25 ± 1.58	6.1	0.05	122					
Cc1ccccc1-c1cc(-c2ccc(S(C)(=O)=O)cc2)nc2nc3ccccc3n12 [Compound 5b, 2-(4-(Methylsulfonyl)phenyl)-4-(o-tolyl)benzo[4,5]imidazo[1,2-a]pyrimidine]	76.9							48.3	> 100						
Cc1cccc(-c2cc(-c3ccc(S(C)(=O)=O)cc3)nc3nc4ccccc4n23)c1 [Compound 5c, 2-(4-(Methylsulfonyl)phenyl)-4-(m-tolyl)benzo[4,5]imidazo[1,2-a]pyrimidine]	76							24	> 100						
Cc1ccc(-c2cc(-c3ccc(S(C)(=O)=O)cc3)nc3nc4ccccc4n23)cc1 [Compound 5d, 2-(4-(Methylsulfonyl)phenyl)-4-(p-tolyl)benzo[4,5]imidazo[1,2-a]pyrimidine]	78.2	17.88 ± 4.28	14.75 ± 4.47	13.25 ± 2.59	10.25 ± 2.73	5.75	18.63 ± 5.87	40.8	0.68	60					
COc1ccccc1-c1cc(-c2ccc(S(C)(=O)=O)cc2)nc2nc3ccccc3n12 [Compound 5e, 4-(2-Methoxyphenyl)-2-(4-(methylsulfonyl)phenyl)benzo[4,5]imidazo[1,2-a]pyrimidine]	74.3	36.63 ± 1.41	28.25 ± 3.99	19.13 ± 3.76	15 ± 1.58	29	38.38 ± 1.32	6.9	0.06	115					
COc1cccc(-c2cc(-c3ccc(S(C)(=O)=O)cc3)nc3nc4ccccc4n23)c1 [Compound 5f, 4-(3-Methoxyphenyl)-2-(4-(methylsulfonyl)phenyl)benzo[4,5]imidazo[1,2-a]pyrimidine]	75.4							> 100	> 100						
COc1ccc(-c2cc(-c3ccc(S(C)(=O)=O)cc3)nc3nc4ccccc4n23)cc1 [Compound 5g, 4-(4-Methoxyphenyl)-2-(4-(methylsulfonyl)phenyl)benzo[4,5]imidazo[1,2-a]pyrimidine]	79.6	36.63 ± 1.32	29.13 ± 6.27	21.88 ± 3.37	13.63 ± 1.32	32.1		> 100	5.4	> 18.5					
COc1ccc(-c2cc(-c3ccc(S(C)(=O)=O)cc3)nc3nc4ccccc4n23)cc1OC [Compound 5h, 4-(3,4-Dimethoxyphenyl)-2-(4-(methylsulfonyl)phenyl)benzo[4,5]imidazo[1,2-a]pyrimidine]	79.3							13.9	> 100						
COc1cc(-c2cc(-c3ccc(S(C)(=O)=O)cc3)nc3nc4ccccc4n23)cc(OC)c1OC [Compound 5i, 4-(3,4,5-Trimethoxyphenyl)-2-(4-(methylsulfonyl)phenyl)benzo[4,5]imidazo[1,2-a] pyrimidine]	77.9	39.25 ± 2.38	30.87 ± 3.82	24.62 ± 3.04	15.87 ± 3.18	40.1		16.3	0.58	28.1					
CS(=O)(=O)c1ccc(-c2cc(-c3ccccc3F)n3c(n2)nc2ccccc23)cc1 [Compound 5j, 4-(2-Flourophenyl)-2-(4-(methylsulfonyl)phenyl)benzo[4,5]imidazo[1,2-a]pyrimidine]		25.88 ± 2.98	19.88 ± 3.06	16.75 ± 3.11	13.38 ± 2.45		33.75 ± 1.39				76.73	15.34 (13.14–17.89) mg/kg	14	50	0.28
CS(=O)(=O)c1ccc(-c2cc(-c3cccc(F)c3)n3c(n2)nc2ccccc23)cc1 [Compound 5k, 4-(3-Flourophenyl)-2-(4-(methylsulfonyl)phenyl)benzo[4,5]imidazo[1,2-a]pyrimidine]		32.38 ± 2.34	25.38 ± 3.43	17.63 ± 4.79	11.88 ± 3.18						58.73	22.80 (20.03–25.92) mg/kg	> 100		5.8
CS(=O)(=O)c1ccc(-c2cc(-c3ccccc3Cl)n3c(n2)nc2ccccc23)cc1 [Compound 5m, 4-(2-Chlorophenyl)-2-(4-(methylsulfonyl)phenyl)benzo[4,5]imidazo[1,2-a]pyrimidine]	51.3							15.2	> 100						
CS(=O)(=O)c1ccc(-c2cc(-c3ccc(Cl)cc3)n3c(n2)nc2ccccc23)cc1 [Compound 5o, 4-(4-Chlorophenyl)-2-(4-(methylsulfonyl)phenyl)benzo[4,5]imidazo[1,2-a]pyrimidine]	72.3							17.8	> 100						
